Data from ChEMBL document CHEMBL1134588, “[2',6'-Dimethyltyrosine]dynorphin A(1-11)-NH2 analogues lacking an N-terminal amino group: potent and selective kappa opioid antagonists” (J Med Chem, 2001).

What was measured:
[1] = molecular target: Kappa-type opioid receptor (Cavia porcellus, UniProt P41144); experiment: Binding affinity was measured on opioid receptor kappa 1
Cavia porcellus = species on record: Cavia porcellus; experiment: Inhibitory concentration of compound was measured in guinea pig ileum(GPI) assay; assay type: functional
Procedure, shortened: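 Isolated guinea pig ileum, measuring inhibition of electrically evoked contractions. Each preparation received a [Leu5]enkephalin dose-response curve as standard, and the IC50 values were normalized to it.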

Mus musculus = species on record: Mus musculus; experiment: Inhibitory concentration of compound was measured in mouse vas deferens assay; assay type: functional
Procedure, shortened: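 Mouse vas deferens bioassay, measuring inhibition of electrically evoked contractions. A [Leu5]enkephalin standard dose-response curve was run on each vas preparation, and the IC50 values were normalized accordingly.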

[2] = molecular target: Kappa-type opioid receptor (Cavia porcellus) (UniProt P41144); experiment: Antagonist activity was evaluated in the guinea pig ileum assay against Dyn A(1-13)-selective agonist of opioid receptor kappa 1; assay type: functional, tissue-based
[3] = molecular target: Kappa-type opioid receptor (Cavia porcellus) (UniProt P41144); experiment: Antagonist activity was evaluated in the guinea pig ileum assay against U50,488- selective agonist of opioid receptor kappa 1; assay type: functional, tissue-based
Procedure, shortened: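 Ke taken from agonist IC50 ratio in presence versus absence of antagonist; [Leu5]enkephalin dose-response on each ileum used to normalize IC50s. Three to six determinations, mean ± SEM.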

[4] = molecular target: Delta-type opioid receptor (Mus musculus) (UniProt P32300); experiment: Antagonist activity was evaluated in the mouse vas deferens assay against DPDPE which is selective agonist of Delta receptor; assay type: functional, tissue-based
Procedure, shortened: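 Mouse vas deferens, electrically evoked contractions; delta antagonism against DPDPE at fixed antagonist 30 nM to 10 µM. Ke obtained from agonist IC50 ratio with versus without antagonist; each vas preparation standardized with [Leu5]enkephalin dose-response. Means of three to six determinations ± SEM.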

[5] = molecular target: Mu-type opioid receptor (Cavia porcellus) (UniProt P97266); experiment: Antagonist activity was evaluated in the guinea pig ileum assay against TAPP-selective agonist of Mu receptor; assay type: functional, tissue-based
Procedure, shortened: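 Mu antagonism in guinea pig ileum (electrically evoked contractions) versus agonist TAPP, fixed antagonist concentrations 100 nM to 5 µM. Ke computed from shift in agonist IC50 (with/without antagonist), IC50s normalized against per-tissue [Leu5]enkephalin standard. Mean of three to six runs ± SEM.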

Sequence of Kappa-type opioid receptor (P41144 whole entry): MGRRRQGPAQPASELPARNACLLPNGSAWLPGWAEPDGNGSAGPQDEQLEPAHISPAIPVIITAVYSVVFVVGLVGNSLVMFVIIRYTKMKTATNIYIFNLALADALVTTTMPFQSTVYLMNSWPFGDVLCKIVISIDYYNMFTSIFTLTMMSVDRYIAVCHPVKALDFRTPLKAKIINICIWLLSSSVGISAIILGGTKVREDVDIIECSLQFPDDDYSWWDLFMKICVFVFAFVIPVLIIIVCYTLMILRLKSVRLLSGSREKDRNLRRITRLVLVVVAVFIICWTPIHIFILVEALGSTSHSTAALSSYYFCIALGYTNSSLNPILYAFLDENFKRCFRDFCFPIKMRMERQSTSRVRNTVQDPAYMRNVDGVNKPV
Sequence of Kappa-type opioid receptor (Cavia porcellus) (P41144 whole entry): as above
Sequence of Delta-type opioid receptor (Mus musculus) (P32300 whole entry): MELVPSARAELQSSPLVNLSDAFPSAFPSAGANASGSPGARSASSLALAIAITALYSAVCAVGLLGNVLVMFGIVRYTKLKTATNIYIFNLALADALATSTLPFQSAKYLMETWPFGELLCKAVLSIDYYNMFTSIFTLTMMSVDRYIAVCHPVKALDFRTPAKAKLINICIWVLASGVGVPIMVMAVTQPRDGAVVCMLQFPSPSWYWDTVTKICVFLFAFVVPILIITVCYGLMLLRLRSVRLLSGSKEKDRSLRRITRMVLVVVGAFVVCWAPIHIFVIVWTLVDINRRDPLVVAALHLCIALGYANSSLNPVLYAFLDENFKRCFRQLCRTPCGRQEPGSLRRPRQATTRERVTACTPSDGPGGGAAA
Sequence of Mu-type opioid receptor (Cavia porcellus) (P97266 whole entry): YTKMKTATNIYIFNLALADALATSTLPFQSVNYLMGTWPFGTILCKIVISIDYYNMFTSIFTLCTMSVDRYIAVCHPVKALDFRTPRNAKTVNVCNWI

SMILES	Ki [1] [nM]	IC50 (Mus musculus) [nM]	further results
CC[C@H](C)[C@H](NC(=O)[C@H](CCCN=C(N)N)NC(=O)[C@H](CCCN=C(N)N)NC(=O)[C@H](CC(C)C)NC(=O)[C@H](Cc1ccccc1)NC(=O)[C@@H](C)NC(=O)CNC(=O)[C@@H](C)Cc1c(C)cc(O)cc1C)C(=O)N[C@@H](CCCN=C(N)N)C(=O)N1CCC[C@H]1C(=O)N[C@@H](CCCCN)C(N)=O	2.47		
CC[C@H](C)[C@H](NC(=O)[C@H](CCCN=C(N)N)NC(=O)[C@H](CCCN=C(N)N)NC(=O)[C@H](CC(C)C)NC(=O)[C@H](Cc1ccccc1)NC(=O)CNC(=O)CNC(=O)[C@@H](N)Cc1c(C)cc(O)cc1C)C(=O)N[C@@H](CCCN=C(N)N)C(=O)N1CCC[C@H]1C(=O)N[C@@H](CCCCN)C(N)=O		0.377	IC50 (Cavia porcellus): 0.502 nM
Oc1ccc2c3c1O[C@H]1c4[nH]c5c(c4C[C@@]4(O)[C@@H](C2)N(CC2CC2)CC[C@]314)C[C@@]1(O)[C@H]2Cc3ccc(O)c4c3[C@@]1(CCN2CC1CC1)[C@H]5O4 [NORBINALTORPHIMINE]	0.81		
CC[C@H](C)[C@H](NC(=O)[C@H](CCCN=C(N)N)NC(=O)[C@H](CCCN=C(N)N)NC(=O)[C@H](CC(C)C)NC(=O)[C@H](Cc1ccccc1)NC(=O)[C@@H](C)NC(=O)CNC(=O)CCc1c(C)cc(O)cc1C)C(=O)N[C@@H](CCCN=C(N)N)C(=O)N1CCC[C@H]1C(=O)N[C@@H](CCCCN)C(N)=O	3.84		
CC[C@H](C)[C@H](NC(=O)[C@H](CCCNC(=N)N)NC(=O)[C@H](CCCNC(=N)N)NC(=O)[C@H](CC(C)C)NC(=O)[C@H](Cc1ccccc1)NC(=O)CNC(=O)CNC(=O)[C@@H](C)Cc1c(C)cc(O)cc1C)C(=O)N[C@@H](CCCNC(=N)N)C(=O)N1CCC[C@H]1C(=O)N[C@@H](CCCCN)C(N)=O			Ke [2]: 0.632 nM; Ke [3]: 3.92 nM; Ke [4]: 3.22 µM; Ke [5]: 925 nM
CC[C@H](C)[C@H](NC(=O)[C@H](CCCNC(=N)N)NC(=O)[C@H](CCCNC(=N)N)NC(=O)[C@H](CC(C)C)NC(=O)[C@H](Cc1ccccc1)NC(=O)CNC(=O)CNC(=O)CCc1c(C)cc(O)cc1C)C(=O)N[C@@H](CCCNC(=N)N)C(=O)N1CCC[C@H]1C(=O)N[C@@H](CCCCN)C(N)=O	3.49		
CC[C@H](C)[C@H](NC(=O)[C@H](CCCN=C(N)N)NC(=O)[C@H](CCCN=C(N)N)NC(=O)[C@H](CC(C)C)NC(=O)[C@H](Cc1ccccc1)NC(=O)CNC(=O)CNC(=O)[C@@H](N)Cc1ccc(O)cc1)C(=O)N[C@@H](CCCN=C(N)N)C(=O)N1CCC[C@H]1C(=O)N[C@@H](CCCCN)C(N)=O		12.9	IC50 (Cavia porcellus): 0.456 nM
CC[C@H](C)[C@H](NC(=O)[C@H](CCCNC(=N)N)NC(=O)[C@H](CCCNC(=N)N)NC(=O)[C@H](CC(C)C)NC(=O)[C@H](Cc1ccccc1)NC(=O)CNC(=O)CNC(=O)CCc1ccc(O)cc1)C(=O)N[C@@H](CCCNC(=N)N)C(=O)N1CCC[C@H]1C(=O)N[C@@H](CCCCN)C(N)=O	30.7	722	
